ChEMBL document CHEMBL4689842, “EUbOPEN Chemogenomics Library wave 1” (2021)
Several values for one entry are separate records, joined by “and”; a condition that tells them apart may be missing. Equal entries are not always repeated.

System: Fibroblast
Experiment: Multiplex assay against human fibroblast
Type: toxicity, cell-based
Summary of the method: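 Live cells were stained at seeding with Hoechst33342, BioTracker Green Microtubule Cytoskeleton Dye, MitoTracker Red and Annexin V Alexa Fluor 680, then imaged on a CQ1 microscope at 37°C and 5% CO2 after compound addition. CellPathfinder machine-learning gating split cells into Hoechst high-intensity objects or normal cells. Normal cells were split into healthy, pyknosed or fragmented nuclei, and pyknosed cells into mitotic or apoptotic. Tubulin, mitochondrial-mass and membrane-permeability phenotypes are per cents of healthy-nucleus cells.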

[1] = 12 h, 1 µM, compound concentration 1 uM, replicate 1
[2] = 12 h, 1 µM, compound concentration 1 uM, replicate 2
[3] = 12 h, 10 µM, compound concentration 10 uM, replicate 1
[4] = 12 h, 10 µM, compound concentration 10 uM, replicate 2
[5] = 24 h, 1 µM, compound concentration 1 uM, replicate 1
[6] = 24 h, 1 µM, compound concentration 1 uM, replicate 2
[7] = 24 h, 10 µM, compound concentration 10 uM, replicate 1
[8] = 24 h, 10 µM, compound concentration 10 uM, replicate 2
[9] = 48 h, 1 µM, compound concentration 1 uM, replicate 1
[10] = 48 h, 1 µM, compound concentration 1 uM, replicate 2
[11] = 48 h, 10 µM, compound concentration 10 uM, replicate 1
[12] = 48 h, 10 µM, compound concentration 10 uM, replicate 2

`Nc1c(C(=O)NCc2ccc(C(=O)NCCCC3CCCCC3)cc2)cnn1-c1ccccc1` [SR-318] was tested, and the “Population Apoptotic (%)” value [1] was 63% and 53% and 61%, the “Population Fragmented Nuclei (%)” value [1] was 20% and 26% and the “Population Healthy Nuclei (%)” value [1] was 41% and 34%. The “Population Hoechst High Intensity Objects (%)” value [1] was 10% and 11%, the “Population Membrane Permeable-Phenotype (%)” value [1] was 34% and 21% and 18% and the “Population Mitochondria Different-Phenotype (%)” value [1] was 6% and 7% and 9%. For the same molecule, the “Population Mitotic Cells (%)” value [1] was 36% and 46% and 38%, the “Population Normal (%)” value [1] was 89% and 88% and the “Population Pyknosed Nuclei (%)” value [1] was 38% and 44%. The “Population Tubulin-Different-Phenotype (%)” value [1] was 46% and 39% and 51%, the “Total Cell Count” value [1] was 128 and 123 and 142 and the “Population Fragmented Nuclei (%)” value [2] was 9% and 5% and 3%. For the same molecule, the “Population Healthy Nuclei (%)” value [2] was 83% and 75% and 91%, the “Population Membrane Permeable-Phenotype (%)” value [2] was 6% and 5% and the “Population Mitochondria Different-Phenotype (%)” value [2] was 8%. For the same molecule, the “Population Mitotic Cells (%)” value [2] was 50% and 87% and 100%, the “Population Normal (%)” value [2] was 95% and 73% and 96% and the “Population Tubulin-Different-Phenotype (%)” value [2] was 19% and 25% and 11%. For the same molecule, the “Total Cell Count” value [2] was 63 and 91 and 118, the “Population Apoptotic (%)” value [3] was 65% and 54% and 56% and the “Population Fragmented Nuclei (%)” value [3] was 20% and 24% and 14%. For the same molecule, the “Population Healthy Nuclei (%)” value [3] was 29% and 33% and 37%, the “Population Hoechst High Intensity Objects (%)” value [3] was 8% and 10% and 20% and the “Population Mitochondria Different-Phenotype (%)” value [3] was 24% and 47% and 43%. The “Population Mitotic Cells (%)” value [3] was 34% and 45% and 43%, the “Population Normal (%)” value [3] was 91% and 89% and 79% and the “Population Pyknosed Nuclei (%)” value [3] was 50% and 42% and 47%. For the same molecule, the “Population Tubulin-Different-Phenotype (%)” value [3] was 88% and 76% and 85%, the “Total Cell Count” value [3] was 94 and 140 and 136 and the “Population Apoptotic (%)” value [4] was 45% and 22% and 33%. For the same molecule, the “Population Fragmented Nuclei (%)” value [4] was 17% and 15% and 12%, the “Population Healthy Nuclei (%)” value [4] was 69% and 58% and 72% and the “Population Mitochondria Different-Phenotype (%)” value [4] was 55% and 51% and 60%. The “Population Mitotic Cells (%)” value [4] was 54% and 77% and 66%, the “Population Normal (%)” value [4] was 92% and 98% and the “Population Pyknosed Nuclei (%)” value [4] was 13% and 25% and 15%. The “Population Tubulin-Different-Phenotype (%)” value [4] was 50% and 56% and 67%, the “Total Cell Count” value [4] was 71 and 90 and 91 and the “Population Apoptotic (%)” value [5] was 44% and 58% and 55%. For the same molecule, the “Population Fragmented Nuclei (%)” value [5] was 17% and 19% and 22%, the “Population Healthy Nuclei (%)” value [5] was 46% and 43% and 44% and the “Population Hoechst High Intensity Objects (%)” value [5] was 8% and 6% and 10%. The “Population Membrane Permeable-Phenotype (%)” value [5] was 34% and 25% and 33%, the “Population Mitochondria Different-Phenotype (%)” value [5] was 6% and 4% and 12% and the “Population Mitotic Cells (%)” value [5] was 55% and 41% and 44%. The “Population Normal (%)” value [5] was 91% and 93% and 89%, the “Population Pyknosed Nuclei (%)” value [5] was 36% and 33% and the “Population Tubulin-Different-Phenotype (%)” value [5] was 44% and 31% and 60%. The “Total Cell Count” value [5] was 137 and 115 and 142, the “Population Apoptotic (%)” value [6] was 25% and the “Population Fragmented Nuclei (%)” value [6] was 6% and 3% and 4%. For the same molecule, the “Population Healthy Nuclei (%)” value [6] was 80% and 84% and 75%, the “Population Membrane Permeable-Phenotype (%)” value [6] was 8% and 5% and the “Population Mitochondria Different-Phenotype (%)” value [6] was 13% and 7%. The “Population Mitotic Cells (%)” value [6] was 75%, the “Population Normal (%)” value [6] was 94% and 97% and 77% and the “Population Pyknosed Nuclei (%)” value [6] was 13% and 11% and 19%. The “Population Tubulin-Different-Phenotype (%)” value [6] was 22% and 14% and 23%, the “Total Cell Count” value [6] was 67 and 130 and 97 and the “Population Apoptotic (%)” value [7] was 66% and 45% and 56%. The “Population Fragmented Nuclei (%)” value [7] was 15% and 18% and 29%, the “Population Healthy Nuclei (%)” value [7] was 43% and 47% and 39% and the “Population Hoechst High Intensity Objects (%)” value [7] was 16% and 12% and 11%. For the same molecule, the “Population Mitochondria Different-Phenotype (%)” value [7] was 31% and 48% and 42%, the “Population Mitotic Cells (%)” value [7] was 33% and 54% and 43% and the “Population Normal (%)” value [7] was 83% and 87% and 88%. For the same molecule, the “Population Pyknosed Nuclei (%)” value [7] was 40% and 33% and 30%, the “Population Tubulin-Different-Phenotype (%)” value [7] was 76% and 87% and 86% and the “Total Cell Count” value [7] was 105 and 118 and 143. The “Population Apoptotic (%)” value [8] was 28% and 44% and 46%, the “Population Fragmented Nuclei (%)” value [8] was 13% and 17% and 14% and the “Population Healthy Nuclei (%)” value [8] was 65% and 62% and 66%. For the same molecule, the “Population Membrane Permeable-Phenotype (%)” value [8] was 9% and 7% and 3%, the “Population Mitochondria Different-Phenotype (%)” value [8] was 58% and 57% and 66% and the “Population Mitotic Cells (%)” value [8] was 71% and 55% and 53%. The “Population Normal (%)” value [8] was 98% and 92%, the “Population Pyknosed Nuclei (%)” value [8] was 21% and 20% and 18% and the “Population Tubulin-Different-Phenotype (%)” value [8] was 41% and 30% and 61%. The “Total Cell Count” value [8] was 104 and 67 and 97, the “Population Apoptotic (%)” value [9] was 73% and 50% and 47% and the “Population Fragmented Nuclei (%)” value [9] was 32% and 28% and 24%. The “Population Healthy Nuclei (%)” value [9] was 43% and 48% and 60%, the “Population Hoechst High Intensity Objects (%)” value [9] was 14% and 12% and the “Population Membrane Permeable-Phenotype (%)” value [9] was 22% and 21% and 16%. For the same molecule, the “Population Mitochondria Different-Phenotype (%)” value [9] was 2% and 7%, the “Population Mitotic Cells (%)” value [9] was 26% and 50% and 52% and the “Population Normal (%)” value [9] was 85% and 87%. The “Population Pyknosed Nuclei (%)” value [9] was 24% and 22% and 15%, the “Population Tubulin-Different-Phenotype (%)” value [9] was 20% and 37% and 36% and the “Total Cell Count” value [9] was 109 and 153 and 141. The “Population Apoptotic (%)” value [10] was 100% and 83%, the “Population Fragmented Nuclei (%)” value [10] was 22% and 27% and 14% and the “Population Healthy Nuclei (%)” value [10] was 73% and 71% and 81%. The “Population Hoechst High Intensity Objects (%)” value [10] was 16% and 13% and 11%, the “Population Membrane Permeable-Phenotype (%)” value [10] was 18% and 13% and the “Population Mitochondria Different-Phenotype (%)” value [10] was 5% and 4%. The “Population Mitotic Cells (%)” value [10] was 0% and 16%, the “Population Normal (%)” value [10] was 83% and 86% and 88% and the “Population Tubulin-Different-Phenotype (%)” value [10] was 28% and 40% and 26%. The “Total Cell Count” value [10] was 116 and 115 and 159, the “Population Apoptotic (%)” value [11] was 71% and 75% and 64% and the “Population Fragmented Nuclei (%)” value [11] was 36% and 33%. The “Population Healthy Nuclei (%)” value [11] was 43% and 45% and 41%, the “Population Hoechst High Intensity Objects (%)” value [11] was 20% and 19% and 17% and the “Population Membrane Permeable-Phenotype (%)” value [11] was 12% and 4% and 3%. For the same molecule, the “Population Mitochondria Different-Phenotype (%)” value [11] was 40% and 45% and 36%, the “Population Mitotic Cells (%)” value [11] was 28% and 25% and 35% and the “Population Normal (%)” value [11] was 79% and 80% and 82%. For the same molecule, the “Population Pyknosed Nuclei (%)” value [11] was 19% and 21% and 25%, the “Population Tubulin-Different-Phenotype (%)” value [11] was 81% and 83% and 82% and the “Total Cell Count” value [11] was 92 and 116 and 150. For the same molecule, the “Population Fragmented Nuclei (%)” value [12] was 28% and 31% and 23%, the “Population Healthy Nuclei (%)” value [12] was 66% and 63% and 71% and the “Population Hoechst High Intensity Objects (%)” value [12] was 9% and 3%. The “Population Membrane Permeable-Phenotype (%)” value [12] was 9% and 6%, the “Population Mitochondria Different-Phenotype (%)” value [12] was 13% and 23% and 16% and the “Population Mitotic Cells (%)” value [12] was 83% and 50% and 85%. The “Population Normal (%)” value [12] was 90% and 96%, the “Population Pyknosed Nuclei (%)” value [12] was 5% and 4% and the “Population Tubulin-Different-Phenotype (%)” value [12] was 68% and 86%. For the same molecule, the “Total Cell Count” value [12] was 121 and 148 and 157.
